Measured values collected from several papers.
Each line is one published result; the experiments were not run side by side. ≈ marks a conversion by molar mass, not a printed value.
Organism: Nakaseomyces glabratus
Effect on: microbial growth
Strain: ATCC90030

C[C@@H]1[C@H](O)[C@@H](C)/C=C/C=C/C=C/C=C/C=C/C=C/C=C/[C@H](O[C@@H]2O[C@H](C)[C@@H](O)[C@H](N)[C@@H]2O)C[C@@H]2O[C@](O)(C[C@@H](O)C[C@@H](O)[C@H](O)CC[C@@H](O)C[C@@H](O)CC(=O)O[C@H]1C)C[C@H](O)[C@H]2C(=O)O — IC50: 0.14 mg/L (≈ 0.152 µM)
O=C(O)c1nc2ccccc2c(=O)n1Cc1cn(-c2ccccc2Cl)nn1 — IC50 (broth dilution; 24 h): 266 mg/L (≈ 698 µM)
CCCCCOc1c(OC)cc(NC(C)CCCNC(=O)C(N)C(C)CC)c2nc(C(C)(C)C)ccc12 (stereo not shown) — IC50: 15.2 mg/L (≈ 29.6 µM)
C[C@@H]1[C@H](O)[C@@H](C)/C=C/C=C/C=C/C=C/C=C/C=C/C=C/[C@H](O[C@@H]2O[C@H](C)[C@@H](O)[C@H](N)[C@@H]2O)C[C@@H]2O[C@](O)(C[C@@H](O)C[C@@H](O)[C@H](O)CC[C@@H](O)C[C@@H](O)CC(=O)O[C@H]1C)C[C@H](O)[C@H]2C(=O)O — IC50 (broth dilution): 0.39 mg/L (≈ 0.422 µM)
COc1cc(NC(C)CCCN)c2nc(C(C)(C)C)ccc2c1Oc1ccc(Cl)c(Cl)c1 (stereo not shown) — IC50: 19.4 mg/L (≈ 40.7 µM)
O=C(O)c1ccc(-n2cc(Cn3c(C(=O)O)nc4ccccc4c3=O)nn2)cc1 — IC50 (broth dilution; 24 h): 522 mg/L (≈ 1330 µM)
C#CCCCCCCCCCCCC(O)CC(O)CO (stereo not shown) — IC50 (broth dilution): > 200 mg/L
CCOC(=O)c1nc2ccccc2c(=O)n1Cc1cn(-c2cccc(C)c2)nn1 — IC50 (broth dilution; 24 h): 395 mg/L (≈ 1010 µM)
CCCCCCCCCCCCCC(O)CC(O)CO (stereo not shown) — IC50 (broth dilution): > 200 mg/L
CCCCCOc1c(OC)cc(NC(C)CCCNC(=O)C(N)Cc2cc3ccccc3[nH]2)c2nc(C(C)(C)C)ccc12 (stereo not shown) — IC50: 9.72 mg/L (≈ 16.5 µM)
